# Compounds with a hit are over-represented: about 2% of the library has one in this group of screens.
# Granule exo inh – lytic granule exocytosis inhibition; TALL-104 LAMP-1 surface exposure, flow cytometry; cells stimulated with thapsigargin and PMA; inhibition, % at 10 µM; 360,000 compounds, 0.66% hits;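 active means inhibition above about 55%, limit read from the data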
# ABCB6 inh 2 – human ABCB6 transporter inhibition; Q9NP58; K562-ABCB6 porphyrin accumulation, flow cytometry, 1 h; active compounds read low; fluorescence ratio to DMSO, % at 10 µM; 360,000 compounds, 0.19% hits; AID 602162;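 active means fluorescence ratio to DMSO below 75%, the collection mean minus 3 SD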;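 further: signal is porphyrin accumulated inside mitochondria; lower ratio means ABCB6 inhibition with less porphyrin fluorescence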
# VLA-4 inh – inhibition in a human VLA-4 binding assay. VLA-4 expressing cells, ligand binding flow cytometry. inhibition, % (about 7 µM as worked out from the volumes in the protocol). 330,000 compounds, 0.2% hits. AID 2557; in the data active means inhibition above about 50%
# DAGLB inhibitor – diacylglycerol lipase beta (human) inhibition. HEK293T DAGLB membrane lysate, EnzChek fluorogenic substrate. Q8NCG7. 340,000 compounds, 0.059% hits. inhibition, % at 5.17 µM. AID 504411; in the data active means inhibition above about 34%
# Target sequence (Q8NCG7 whole entry, looked up): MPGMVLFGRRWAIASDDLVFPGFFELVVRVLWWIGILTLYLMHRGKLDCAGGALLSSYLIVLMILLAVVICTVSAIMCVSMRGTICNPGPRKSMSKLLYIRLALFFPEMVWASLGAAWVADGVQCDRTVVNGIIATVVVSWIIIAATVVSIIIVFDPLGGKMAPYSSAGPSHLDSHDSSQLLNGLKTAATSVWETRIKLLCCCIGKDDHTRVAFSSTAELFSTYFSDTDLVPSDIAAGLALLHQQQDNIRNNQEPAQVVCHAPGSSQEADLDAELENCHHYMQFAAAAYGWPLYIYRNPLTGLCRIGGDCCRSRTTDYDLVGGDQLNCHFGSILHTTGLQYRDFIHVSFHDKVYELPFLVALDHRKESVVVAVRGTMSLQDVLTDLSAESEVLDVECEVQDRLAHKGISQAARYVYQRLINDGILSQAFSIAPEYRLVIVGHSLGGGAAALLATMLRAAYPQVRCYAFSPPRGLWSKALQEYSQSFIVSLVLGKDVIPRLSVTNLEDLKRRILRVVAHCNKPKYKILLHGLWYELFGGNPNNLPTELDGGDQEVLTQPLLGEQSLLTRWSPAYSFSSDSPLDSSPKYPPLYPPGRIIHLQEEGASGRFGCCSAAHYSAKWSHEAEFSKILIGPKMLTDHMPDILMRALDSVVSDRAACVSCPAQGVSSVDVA
# MT1-MMP act inh – MT1-MMP (human) activation inhibition. HT1080 RFP-PRO-GFP cells, GFP/RFP ratio fluorescence, overnight; percent of plate control window, DMSO zero. GFP/RFP ratio change, % at 20 µM. 360,000 compounds, 0.061% hits;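 active means GFP/RFP ratio change of at least 30% with cell ATP level not reduced by more than half and red fluorescence within 50% of control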
#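 system = RFP-PRO-GFP reporter HT1080 cells | dosing = 20 µM single dose, 1% DMSO | timing = overnight cell settling, then overnight compound exposure, 37 °C, 5% CO2 | read-out basis = GFP/RFP fluorescence ratio | controls = DMSO and RFP-L50D-GFP cell wells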
# FGF22 binding-1 – binders of recombinant human FGF22 by thermal shift | SYPRO orange fluorescence; percent of sucrose octasulfate shift, DMSO zero | activity (Tm shift, normalised), % at 9.99 µM | 340,000 compounds, 1.5% hits;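 active means mean Tm shift, scaled 0 neutral to 100 positive control, at about 1.3% or above, every replicate too, limit read from the data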
# FGF22 binding-2 – FGF22 (human) binding in thermal shift; recombinant FGF22 thermal shift, SYPRO orange fluorescence; 1,000 compounds, 2% hits; thermal shift activity, °C (ΔTm) at 38 µM; shares compounds with FGF22 binding-1;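 active means fitted rise in melting shift crosses a set limit at or below the top valid dose tested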
# SYPRO no-protein – compound-only SYPRO artifact for FGF22 binders; shares compounds with FGF22 binding-1; compound-only SYPRO orange thermal shift counter-screen, no protein; AC50, µM (titrated, usually from 38 µM); 1,000 compounds, 2% hits;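 active means rising signal whose fitted curve reaches the 0.54 level within the top valid dose, showing a melting point, actives reach about 13 µM in these data; inactive means the rest, including activity in the opposite direction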; further: value is where the raw curve crosses a fixed level and not half-maximal
# Numbers stand for hits; n = inactive; x = not tested or not shown.
SMILES,Granule exo inh,ABCB6 inh 2,VLA-4 inh,DAGLB inhibitor,MT1-MMP act inh,FGF22 binding-1,FGF22 binding-2,SYPRO no-protein
Oc1cc(O)cc(-c2cc3ccc(O)cc3o2)c1,n,n,n,n,n,2.1,n,n
CCCn1c(=O)[nH]c(=O)c2c1nc(-c1cccs1)n2CCOC,n,n,n,n,n,4.7,n,n
O=C(O)C1CSC(c2ccc3c(c2)OCO3)N1 (centres undefined),n,n,n,n,n,2.7,n,n
C[C@@H]1CN([C@@H](C)CO)C(=O)c2cc(NS(=O)(=O)c3cn(C)cn3)ccc2O[C@@H]1CN(C)CC1CC1,x,x,x,x,x,1.4,n,n
C[C@H]1CN([C@@H](C)CO)C(=O)CCCn2cc(nn2)CO[C@@H]1CN(C)Cc1cccc(C(=O)O)c1,x,x,x,x,x,1.3,n,n
C[C@@H]1CN([C@H](C)CO)S(=O)(=O)c2ccc(C3=CCCC3)cc2O[C@@H]1CN(C)C(=O)C1CCCCC1,x,x,x,x,x,n,x,x
CC(=O)N1[C@@H]2CN(S(=O)(=O)c3ccccc3C)c3ccccc3[C@@H]2[C@@H]1CO,x,x,x,x,x,n,x,x
CO[C@@H](CN(C)S(=O)(=O)c1cn(C)cn1)[C@@H](C)CN(C(=O)Nc1ccc(F)cc1)[C@H](C)CO,x,x,x,x,x,n,x,x
N#CC(C#N)=C1C=CC=CN1/C(=C\c1ccco1)C(=O)c1ccccc1,n,n,n,n,n,n,x,x
CCCNC(=O)N1C[C@@H]2[C@H](c3ccccc31)[C@@H](CO)N2CC1CCCCC1,x,x,x,x,x,n,x,x
CCCNC(=O)COCc1cc(-c2ccc3c(c2)OCO3)on1,n,n,n,n,n,29,n,n
C[C@H]1CN([C@@H](C)CO)C(=O)c2cc(NC(=O)Cc3ccccc3)ccc2O[C@H]1CN(C)Cc1ccc2c(c1)OCO2,x,x,x,x,x,3.0,n,n
C[C@H]1CN([C@@H](C)CO)C(=O)c2cc(C#CCN(C)C)cnc2O[C@H]1CN(C)C(=O)c1ccc2c(c1)OCO2,x,x,x,x,x,n,x,x
C[C@@H]1CN([C@@H](C)CO)C(=O)c2cc(NC(=O)CCC(F)(F)F)ccc2O[C@@H](C)CCCCO[C@@H]1CN(C)C(=O)C1CCCCC1,x,x,x,x,x,n,x,x
CCNC(=O)C[C@H]1CC[C@H]2[C@@H](COc3ccc(NC(=O)c4ccccc4)cc3C(=O)N2C)O1,x,x,x,x,x,n,x,x
CCC[N+]1(CC#CC(O)(c2ccccc2)C2CCCCC2)CCCCC1 (centres undefined),n,n,n,n,n,n,x,x
CC(C)NC(=O)N(C)C[C@H]1OCCCC[C@H](C)Oc2ccc(N(C)C)cc2C(=O)N([C@H](C)CO)C[C@H]1C,x,x,x,x,x,208.7,n,n
C[C@H]1CN([C@@H](C)CO)C(=O)c2cc(NC(=O)CCC(F)(F)F)ccc2O[C@H]1CN(C)CC1CC1,x,x,x,x,x,1.8,n,n
Cc1cccc(NC(=O)Nc2ccc(S(N)(=O)=O)cc2)c1,n,n,n,x,n,1.7,n,11µM
Cc1cccc(S(=O)(=O)N2C[C@H](O)COC[C@H]3O[C@H](CC(=O)Nc4ccccc4)CC[C@@H]32)c1,x,x,x,x,x,1.8,n,n
CC(C)(CNCc1ccccc1)NS(=O)(=O)c1ccc(Cl)cc1,n,n,n,n,n,2.1,n,n
C[C@@H]1CCCCO[C@@H](CN(C)S(=O)(=O)c2ccc(F)cc2)[C@@H](C)CN([C@@H](C)CO)C(=O)c2cc(NC(=O)Nc3ccccc3)ccc2O1,x,x,x,x,x,n,x,x
COCC(=O)Nc1ccc2c(c1)C(=O)N(C)[C@@H]1CC[C@H](CC(=O)Nc3ccccc3)O[C@@H]1CO2,x,x,x,x,x,n,x,x
O=C(c1ccccn1)N1CC2(C1)[C@@H](c1ccccc1)[C@@H](CO)N2C(=O)C1CC1,x,x,x,x,x,n,x,x
CN(NC1OC(=O)c2ccccc21)c1ncc(C(F)(F)F)cc1Cl (centres undefined),n,n,n,n,n,28,n,n
SMILES,Granule exo inh,ABCB6 inh 2,VLA-4 inh,DAGLB inhibitor,MT1-MMP act inh,FGF22 binding-1,FGF22 binding-2,SYPRO no-protein
COc1ccc(S(=O)(=O)Nc2ccc3c(c2)C(=O)N([C@@H](C)CO)C[C@@H](C)[C@@H](CN(C)C)OCCCC[C@@H](C)O3)cc1,x,x,x,x,x,2.1,n,n
S=C(Nc1ccccc1)Nc1nc2ccccc2n1CCOc1ccc(Br)cc1,n,n,n,n,n,x,x,x
Cc1c2c(n3c(nc4ccccc43)c1C#N)N(CCN(C)C)CC2,n,n,n,n,n,1.4,n,n
COc1ccc(NC(=O)CN(C)C(=O)c2cn(-c3ccccc3)nc2-c2cccnc2)cc1,n,n,n,n,n,2.4,n,n
CCOC(=O)c1sc(N2C(=O)C(O)=C(C(=O)c3ccco3)C2c2ccc([N+](=O)[O-])cc2)nc1C (centres undefined),n,n,n,n,n,1.7,n,n
O=C(C[C@@H]1CC[C@H]2[C@@H](COC[C@@H](O)CN2Cc2cccc(C(F)(F)F)c2)O1)NCc1ccncc1,x,x,x,x,x,14,n,n
CN(C)CCCN(C(=O)c1ccc(S(=O)(=O)N2CCc3ccccc32)cc1)c1nc2ccc(F)cc2s1,n,n,n,n,n,x,x,x
Cc1ccc(-c2ccc3c(c2)O[C@H](CN(C)Cc2ccncc2)[C@@H](C)CN([C@H](C)CO)S3(=O)=O)cc1,x,x,x,x,x,n,x,x
Cc1cc(C(=O)Nc2cccc3c2O[C@H](CN(C)S(=O)(=O)c2cn(C)cn2)[C@H](C)CN([C@@H](C)CO)C3=O)n(C)n1,x,x,x,x,x,n,x,x
COc1ccc(S(=O)(=O)N2CCC(C(=O)NCc3ccccn3)CC2)cc1OC,n,n,n,n,n,x,x,x
CN(C)C(=O)[C@@H]1[C@@H](CO)[C@@H]2Cn3c(ccc(-c4ccccc4F)c3=O)[C@@H]2N1C(=O)c1cnccn1,x,x,x,x,x,n,x,x
Cc1cccc(OC(C)C(=O)Nc2ccc3c(c2)OCCO3)c1 (centres undefined),n,n,x,n,n,2.1,n,n
CC(C)NC(=O)Nc1cccc2c1O[C@H](CN(C)Cc1ccc3c(c1)OCO3)[C@@H](C)CN([C@H](C)CO)C2=O,x,x,x,x,x,n,x,x
CN1/C(=C\C(=O)c2ccco2)C(C)(C)c2ccccc21,n,n,n,n,n,n,x,x
CCOC(=O)Cn1c(=N)n(CCOc2cccc(C)c2)c2ccccc21,n,n,n,n,n,x,x,x
CCN(CC)c1ccc(C(=O)OCC(=O)N(C(C)C)C(C)C)cc1,n,n,n,n,n,n,x,x
COC(=O)Cc1n[nH]c(=O)c2ccccc12,n,n,n,n,n,11.6,n,n
